Rows were chosen to be rich in hits. Some 2.4% of all compounds tested hit in one or more screens of this group.
Scp1 inh – inhibitors of human Scp-1 phosphatase. Q9GZU7. Recombinant Scp1, phosphopeptide, malachite green phosphate absorbance. AID 493091. inhibition, % at 20 µM. 0.88% of 340,000 active;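 active means inhibition above about 50% at 20 µM, limit read from the data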;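 further: plate controls were DMSO wells with enzyme for no effect and wells lacking enzyme for full effect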
Target sequence (Q9GZU7 76-261 limits assumed): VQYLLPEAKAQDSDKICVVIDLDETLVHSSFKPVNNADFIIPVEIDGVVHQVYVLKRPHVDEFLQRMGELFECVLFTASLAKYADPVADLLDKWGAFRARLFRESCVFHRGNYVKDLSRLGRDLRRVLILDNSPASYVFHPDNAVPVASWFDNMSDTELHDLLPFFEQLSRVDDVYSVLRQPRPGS
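Test system: SCP-1 phosphatase catalytic domain, residues 76-261; measured by: colorimetric phosphate reagent with accelerator and stabiliser, absorbance at 630 nm; timing: enzyme reaction 45 min at room temperature, colour 5 min, stabilisation 30 min; also added: Phosphorylated 17-residue peptide substrate; compound dosing: one concentration, 20 µM, with 1.0% DMSO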
SUMO1-SIM PPI – alters human SUMO1 binding to SIM partners. SUMO1 binding to a labelled peptide, TR-FRET, 1 h. 0.33% of 360,000 active. inhibition, % at 20 µM. AID 602429. P63165; in the data active means inhibition above about 37%
Target sequence (P63165 whole entry, looked up): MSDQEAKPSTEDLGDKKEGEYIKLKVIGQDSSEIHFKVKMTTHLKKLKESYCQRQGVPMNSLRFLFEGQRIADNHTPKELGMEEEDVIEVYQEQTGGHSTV
LMPTP block – blocks human LMPTP phosphatase | 0.22% of 360,000 active | P24666 | recombinant LMPTP-A, OMFP fluorogenic substrate, fluorescence intensity | inhibition, % at 20 µM | AID 651560;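 active means compounds that cut the enzyme signal by at least half of the control window in the single-dose screen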;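 further: plate controls were DMSO wells with enzyme plus substrate for no effect and substrate without enzyme for full effect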
Target sequence (P24666 whole entry, looked up): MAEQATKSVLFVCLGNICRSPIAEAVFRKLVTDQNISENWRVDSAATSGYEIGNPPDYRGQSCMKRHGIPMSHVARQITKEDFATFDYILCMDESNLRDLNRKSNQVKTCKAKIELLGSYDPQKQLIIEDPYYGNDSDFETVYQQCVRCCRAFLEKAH
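Buffer or medium: Bis-Tris pH 6.0, DTT, detergent; Assay system: LMPTP-A enzyme; Quantity: 0.625 nM enzyme; Detection: endpoint fluorescence intensity; Times: 50 min dark incubation at room temperature; Controls: substrate-only low control, DMSO enzyme-plus-substrate high control; Doses: single 20 µM dose; Read-out: percent inhibition versus substrate-only and uninhibited controls; Reagent: 400 µM OMFP.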
STEP inh – STEP (human) phosphatase inhibition; inhibition, % at 20 µM; P54829; recombinant STEP, OMFP fluorogenic substrate, fluorescence; 0.25% of 360,000 active;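 active means inhibition at 20 µM, scaled per plate between control wells, above about 37%, limit read from the data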;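 further: 0% = DMSO with enzyme and substrate and 100% = substrate only without enzyme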
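material = STEP tyrosine phosphatase | reagent = fluorogenic phosphatase substrate OMFP at 25 µM final | doses = single compound dose of 20 µM, 1% DMSO final | schedule = 20 min reaction, room temperature, in the dark | measured by = fluorescence, 480/540 nm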
DNMT1 block – blocks human DNA methyltransferase DNMT1; P26358; DNMT1 molecular beacon, Hinp1I cleavage, fluorescence; inhibition (reported as % activation of signal), % at 10 µM; 0.83% of 360,000 active; in the data active means inhibition above about 50%
NadD block – NadD (S. aureus) enzyme inhibition; purified NadD enzyme, colorimetric absorbance read-out; inhibition, % at 20 µM; 0.78% of 360,000 active; AID 602399; in the data active means inhibition above about 26%
DNMT1 interf DR – shows spectral interference in the DNMT1 beacon assay. shares compounds with DNMT1 block. molecular beacon fluorescence, spectral interference counter-screen. IC50, µM. 200 tested, under 10 active. AID 602382; call rule not given here
DNMT1 inh conf – DNMT1 inhibition confirmation, single concentration. shares compounds with DNMT1 block. DNMT1 molecular beacon HinP1I cleavage, fluorescence. inhibition, % at 10 µM. 8% of 2,300 active. AID 602385;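 active means average inhibition of at least 30% in the single-concentration confirmation test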
DNMT1 interf – counter-screen for DNMT1 inhibitors: spectral interference; shares compounds with DNMT1 block; DNMT1 molecular beacon spectral interference counterscreen, fluorescence 485/520; activation (fluorescence interference), % at 10 µM; 1% of 2,300 active; AID 602387;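 active means activation of at least 30% at 10 µM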;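 further: DNMT1 catalytic domain with a HinP1I cleavage step and a FAM/dabcyl DNA beacon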
Active calls of the source: *; · = no result given.

SMILES	Scp1 inh	SUMO1-SIM PPI	LMPTP block	STEP inh	DNMT1 block	NadD block	DNMT1 inh conf	DNMT1 interf	others
CCOc1cc(/C=C2/NC(=S)NC2=O)ccc1OCc1ccc([N+](=O)[O-])cc1	0	-6	21	8	52*	25	3	9
O=c1c2c([nH]c3ccccc13)C(=C1CCCC1)CC2	7	28	59*	10	92*	11	7	4
COC(=O)c1nnn(-c2nonc2N)c1CN1CCc2ccccc21	-3	4	1	4	-5	1	·	·
OC(CN1CCOCC1)c1ccc(F)cc1 (stereo unspecified)	-1	0	-1	-2	77*	6	3	2
O=C(O)Cc1c[nH]c2cccc(O)c12	31	-2	4	3	74*	1	36*	-2	DNMT1 interf DR=>99
CC1CCc2nc(N)c(C#N)c(-c3ccncc3)c2C1 (stereo unspecified)	-1	3	0	-1	7	-2	·	·
Cc1cc(=O)oc2c(C)c(OC(C)C(=O)NC(Cc3c[nH]c4ccc(O)cc34)C(=O)O)ccc12 (stereo unspecified)	15	10	0	0	85*	-6	3	1
CCOc1ccc(CCN2C(=O)C(=O)N([C@@H](CC(C)C)CN3CCC[C@@H]3CN3C(=O)C(=O)NC[C@@H]3Cc3ccccc3)C[C@@H]2Cc2ccc(O)cc2)cc1	16	8	0	-3	2	21	·	·
CC1Nc2ncnc(N3CCN(c4ccccc4)CC3)c2N(Cc2ccc(Cl)cc2)C1=O (stereo unspecified)	9	6	-1	2	-4	14	·	·
O=C(COC(=O)/C=C/c1cccc(F)c1)Nc1ccc(Cl)cn1	-1	-5	-1	2	1	-5	·	·
CCOC(=O)CSc1nsc(SCC(=O)OCC)c1C#N	-2	-4	-1	-1	76*	-2	-1	5
Cc1cc2cc(C)c3nnc(SCC(=O)Nc4ccc(S(=O)(=O)N5CCCCC5)cc4)n3c2cc1C	-1	2	0	-2	56*	14	2	0
CCC(=O)N1N=C(c2ccccc2)CC1c1ccccc1 (stereo unspecified)	-2	-1	-1	0	0	1	·	·
CCS(=O)(=O)N1Cc2ccccc2CC1C(=O)N1CCN(c2cccc(C)c2C)CC1 (stereo unspecified)	-2	1	11	-1	65*	21	5	2
CCCN(CC1CC1)c1nc(N)c2c(N)nc(OC)cc2c1C#N	-4	35	13	3	52*	0	10	7
Cc1ccc(C2C(C#N)=C(N)N(N(C)C)C3=C2C(=O)CCC3)cc1 (stereo unspecified)	-17	2	0	-2	79*	2	2	2
O=C(Nc1cc2nn(-c3ccccc3)nc2cc1Cl)c1ccco1	-10	-7	13	2	75*	19	0	-5
CC(C)(C)CC(=O)Nc1cccc2c1CCCC2	-9	2	-1	0	61*	-6	32*	3	DNMT1 interf DR=>99
CC1CCCC(NC(=O)CCCn2c(=O)[nH]c3cc(Cl)ccc3c2=O)C1C (stereo unspecified)	-12	-2	-1	0	-5	6	·	·
CN(C)C(CNC(=O)C1CC(=O)N(c2cccc(C(F)(F)F)c2)C1)c1ccccc1 (stereo unspecified)	·	-1	-3	-1	91*	-3	2	4
[O-][n+]1c2ccccc2[n+]([O-])c2cc(O)ccc21	57*	21	20	11	56*	-4	2	1
CS(=O)(=O)N1CCC(C(=O)Nc2cc(Cl)c(Cl)cc2Cl)CC1	-10	1	-2	0	-2	-6	·	·
CC[n+]1cccc(-c2nc3ccccc3s2)c1	4	-21	-1	-3	2	6	·	·
COc1ccc(NC(=O)CS(=O)CC(=O)Nc2cccnc2)cc1 (stereo unspecified)	-3	0	0	-1	-1	-2	·	·
COc1cc([N+](=O)[O-])ccc1-c1ccc(/C=N\n2cnnc2)o1	12	-4	22	31	4	1	·	·
SMILES	Scp1 inh	SUMO1-SIM PPI	LMPTP block	STEP inh	DNMT1 block	NadD block	DNMT1 inh conf	DNMT1 interf	others
Cc1ccc(C(O)c2ncc(-c3ccc4ccccc4c3)[nH]2)cc1 (stereo unspecified)	·	-2	1	3	-4	3	·	·
Oc1ccc(F)c2cccnc12	-7	-2	1	1	68*	4	3	3
Cc1cc(C)c2c(N)c3cccc(C)c3nc2n1	-10	-2	13	-11	73*	5	40*	-3	DNMT1 interf DR=>99
CCOc1cc(/C=C(\C#N)C(=O)Nc2cccc(C(=O)O)c2)ccc1OCc1ccc(Br)cc1	34	82*	-2	96*	89*	10	104*	-1	DNMT1 interf DR=>99
C=CCNC(=S)N1CCN(CCNC2=CC(=O)CC(C)(C)C2)CC1	-10	5	-3	-4	2	-4	·	·
NC(=O)c1ccc(NC(=O)c2ccc3c(c2)CCN3S(=O)(=O)c2ccccc2)cc1	-10	1	1	-8	2	-5	·	·
C=C(C)C1(O)OC(=O)C=C1OC (stereo unspecified)	4	-2	0	-3	53*	2	5	4
Cc1cc(C)cc(NC(=O)Cn2nnc(C(=O)NCc3cccs3)c2N)c1	1	8	3	1	10	-2	·	·
CC1CCCC(C)N1C(=O)COC(=O)c1ccccc1O (stereo unspecified)	6	-3	-1	-3	-3	-1	·	·
C=CCOC(=O)c1cc(-c2ccc(/C=C3\C(=O)NC(=O)C(C#N)=C3C)o2)ccc1Cl	87*	43*	23	4	105*	69*	97*	-3	DNMT1 interf DR=>99
O=C(O)/C=C/c1ccc([N+](=O)[O-])o1	58*	-1	11	31	75*	0	5	2
Cc1ccc(C(=O)c2sc(Nc3ccccc3)c(C#N)c2N)cc1	-5	-3	5	0	-11	-1	·	·

Compound activity deposited in PubChem by Sanford-Burnham Center for Chemical Genomics.
